In the array DNA melting data of Ke et al. (doi:10.1101/2024.01.08.574731):

Legend:
[1] = folding enthalpy; higher = less favourable; fluorescence melt of hairpins on a sequencing array, two-state fit; conditions: sodium 0.088 M
Summary of the method: (§1)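 On a sequenced MiSeq flow cell, library hairpins with annealed Cy3 and quencher oligos were imaged for Cy3 fluorescence in 2.5 °C steps up to 60 °C, in 50 mM Na-HEPES pH 8.0, 25 mM NaCl. Normalisation used pre-quench Cy3 and control constructs. Bootstrapped two-state fits gave melting temperature and folding enthalpy, combined by inverse variance across four replicates and with fitted temperatures raised by 9.35 °C to match UV melts.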

[2] = melting temperature; fluorescence melt of hairpins on a sequencing array, two-state fit, raised by 9.35 °C to match UV melts; conditions: sodium 0.088 M
Summary of the method: as §1

Row | Sequence | folding enthalpy [1] [kcal/mol] | Tm [2] [°C]
1 | GTAGACGAAAGTCTGTAC ((((((....)))..))) | -11.6 | 36.8
2 | GTAGACGGAAACGTCCAC ((.((((....)))).)) | -13.4 | 37.9
3 | GTAGAGCGAAAGCTATAC (((.(((....))).))) | -23.4 | 51.6
4 | GTAGAGCGAAAGCTTAC (((.(((....)))))) | -12.8 | 38.5
5 | GTAGAGGGAAACCCCTAC ((((.((....)).)))) | -20.4 | 39.2
6 | GTAGAGGGAAACCTCTGC (.(((((....))))).) | -23.1 | 45.9
7 | GTAGATACGAAAGTATAC (((..(((....)))))) | -11.6 | 25.4
8 | GTAGATCCGAAAGGATAC (((..(((....)))))) | -11.1 | 30.4
9 | GTAGATCGAAAGATTTAC (((.(((....))).))) | -30.4 | 39.5
10 | GTAGCACGAAAGTGTTAC (((.(((....))).))) | -29.2 | 51.5
11 | GTAGCAGAAATGCTAC ((((((....)))))) | -35.4 | 55.9
12 | GTAGCAGGAAACTGCTGC (.(((((....))))).) | -26.2 | 55.5
13 | GTAGCCACGAAAGTGTAC (((..(((....)))))) | -9.72 | 22.3
14 | GTAGCCGAAAGGCAGTAC ((((((....)))..))) | -9.03 | 30.4
15 | GTAGCCGAAAGGCTATAC ((((((....)))..))) | -10.2 | 47.1
16 | GTAGCCGAAAGGCTGTAC ((((((....)))..))) | -9.24 | 31.2
17 | GTAGCCGAAAGGCTTTAC ((((((....)))..))) | -7 | 27.3
18 | GTAGCCGGAAACGACTAC ((((.((....)).)))) | -34.4 | 46.6
19 | GTAGCGCGAAAGCGTTAC (((.(((....))).))) | -23.1 | 58.3
20 | GTAGCGGCGAAAGCCTAC (((..(((....)))))) | -10.4 | 29.9
21 | GTAGCTCCGAAAGGATAC (((..(((....)))))) | -14.6 | 25.4
22 | GTAGCTCGAAAGAGGTAC (((.(((....))).))) | -38 | 56.7
23 | GTAGCTCGAAAGAGTTAC (((.(((....))).))) | -33.6 | 50.6

Row | Sequence | folding enthalpy [1] [kcal/mol] | Tm [2] [°C]
24 | GTAGCTGGAAACAGCTAC (((((((....))))))) | -39 | 66
25 | GTAGGACGAAAGTCTAC (((.(((....)))))) | -17.2 | 43
26 | GTAGGAGGAAACTCCTAC (((((((....))))))) | -38 | 57.5
27 | GTAGGAGGAAACTCTTAC (((.(((....))).))) | -17.8 | 34.8
28 | GTAGGCACGAAAGTGTAC (((..(((....)))))) | -13.6 | 29.8
29 | GTAGGCCGAAAGGCTTAC (((.(((....))).))) | -21.2 | 55.4
30 | GTAGGCGAAAGCCACTAC ((((((....)))..))) | -11.9 | 47.3
31 | GTAGGCGAAAGCCTATAC ((((((....)))..))) | -9.56 | 45.2
32 | GTAGGCGGAAACACCTAC (((((.(....).))))) | -25.8 | 44.5
33 | GTAGGCGGAAACGCCTGC (.(((((....))))).) | -18.6 | 56.7
34 | GTAGGCTCGAAAGAGTAC (((..(((....)))))) | -10.6 | 29.2
35 | GTAGGGCGAAAGCCATAC (((.(((....))).))) | -22.2 | 55.6
36 | GTAGGTGGAAACACCCAC ((.((((....)))).)) | -13.1 | 34.7
37 | GTAGGTGGAAACACTTAC (((.(((....))).))) | -28.4 | 39.5
38 | GTAGGTGGAAACATCTGC (.((.((....)).)).) | -18.4 | 30
39 | GTAGTAGGAAACCACTAC (((((.(....).))))) | -28.9 | 35
40 | GTAGTAGGAAACTATTAC (((.(((....))).))) | -17.7 | 29.9
41 | GTAGTCGAAAGACATAC ((((((....))).))) | -16.2 | 35.2
42 | GTAGTCGAAAGACGTAC ((((((....))).))) | -19.1 | 47.6
43 | GTAGTGCCGAAAGGCTAC (((..(((....)))))) | -9.39 | 36.2
44 | GTAGTTGAAAAACTAC ((((((....)))))) | -30.9 | 48.9
45 | GTAGTTGGAAACAACCAC ((.((((....)))).)) | -18.7 | 32.6
46 | GTATAAACGAAAGTTTAC (((..(((....)))))) | -11.8 | 29.4

Row | Sequence | folding enthalpy [1] [kcal/mol] | Tm [2] [°C]
47 | GTATACACGAAAGTGTAC (((..(((....)))))) | -9.78 | 31.1
48 | GTATACGAAAGTAAATAC ((((((....)))..))) | -14.8 | 27.7
49 | GTATACGAAAGTACATAC ((((((....)))..))) | -10.6 | 21.3
50 | GTATACGAAAGTACGTAC ((((((....)))..))) | -14 | 26.7
51 | GTATACGCGAAAGCGTAC (((..(((....)))))) | -7.12 | 37.9
52 | GTATACGGAAACGTATAC (((((((....))))))) | -44.8 | 55.9
53 | GTATACTCGAAAGAGTAC (((..(((....)))))) | -11.6 | 35
54 | GTATAGCGAAAGCTGTAC (((.(((....))).))) | -31.5 | 51.1
55 | GTATAGGGAAACCTATAC (((((((....))))))) | -41 | 50.1
56 | GTATAGGGAAACTTATAC (((((.(....).))))) | -14.2 | 27.7
57 | GTATATACGAAAGTATAC (((..(((....)))))) | -16.1 | 29.6
58 | GTATATCGAAAGATTAC (((.(((....)))))) | -14.6 | 31
59 | GTATATGCGAAAGCATAC (((..(((....)))))) | -8.89 | 32.1
60 | GTATATGGAAACATATGC (.(((((....))))).) | -25 | 36.5
61 | GTATCACGAAAGTGCTAC (((.(((....))).))) | -22.7 | 41.1
62 | GTATCACGAAAGTGTAC (((.(((....)))))) | -18.1 | 42.6
63 | GTATCAGAAATGATAC ((((((....)))))) | -31.6 | 45.6
64 | GTATCAGGAAACCGATAC (((((.(....).))))) | -30.7 | 38.1
65 | GTATCAGGAAACTGACAC ((.((((....)))).)) | -22.7 | 32.1
66 | GTATCAGGAAACTGATGC (.(((((....))))).) | -24.8 | 45
67 | GTATCCGAAAGGATAC ((((((....)))))) | -35.1 | 65.8
68 | GTATCCGGAAACGGATAC (((((((....))))))) | -36.6 | 63.7
69 | GTATCCGGAAACGGGTAC (((.(((....))).))) | -42.2 | 51.3

Row | Sequence | folding enthalpy [1] [kcal/mol] | Tm [2] [°C]
70 | GTATCGCGAAAGCGTTAC (((.(((....))).))) | -21.2 | 48.4
71 | GTATCGGAAACGATAC ((((((....)))))) | -40.4 | 55.5
72 | GTATCGGGAAACCGATAC (((((((....))))))) | -42.3 | 62.2
73 | GTATCGGGAAACTGATAC (((((.(....).))))) | -37.3 | 45.3
74 | GTATCTGGAAACAGATGC (.(((((....))))).) | -21.2 | 46.9
75 | GTATGAGGAAACTCATGC (.(((((....))))).) | -26.4 | 44.5
76 | GTATGCGAAAGCAAGTAC ((((((....)))..))) | -8.53 | 26.1
77 | GTATGCGAAAGCAGGTAC ((((((....)))..))) | -13.2 | 30
78 | GTATGCGAAAGCAGTTAC ((((((....)))..))) | -10.1 | 28.2
79 | GTATGCGAAAGCATCTAC ((((((....)))..))) | -11.3 | 40
80 | GTATGCGGAAACGCACAC ((.((((....)))).)) | -15.4 | 40
81 | GTATGCGGAAACGCGTAC (((.(((....))).))) | -31.9 | 55
82 | GTATGCGGAAACGTATAC ((((.((....)).)))) | -31 | 46.5
83 | GTATTACGAAAGTACTAC (((.(((....))).))) | -19.9 | 32.7
84 | GTATTAGAAATAATAC ((((((....)))))) | -22.2 | 31.9
85 | GTATTAGGAAACTGATAC ((((.((....)).)))) | -21.3 | 34.3
86 | GTATTCCGAAAGGACTAC (((.(((....))).))) | -26.4 | 38.2
87 | GTATTCCGAAAGGAGTAC (((.(((....))).))) | -36.7 | 47.5
88 | GTATTCGAAAGAAATAC ((((((....))).))) | -14.9 | 34
89 | GTATTCGAAAGAATTAC ((((((....))).))) | -13 | 31.4
90 | GTATTCGGAAACGAATGC (.(((((....))))).) | -29.1 | 48.6
91 | GTATTGCGAAAGCATAC (((.(((....)))))) | -12.2 | 45
